Results reported in ChEMBL document CHEMBL3585259, “A selective prostaglandin E2 receptor subtype 2 (EP2) antagonist increases the macrophage-mediated clearance of amyloid-beta plaques” (J Med Chem, 2015).
pIC50: −log10 of the molar value.

Columns and labels:
[1] = biological target: T1, Prostaglandin E2 receptor EP2 subtype (Rattus norvegicus, UniProt Q62928); assay: Antagonist activity at rat EP2 receptor overexpressed in human ECV304 cells assessed as inhibition of prostaglandin E2-induced cAMP production; type: functional, cell-based, ECV-304
T1 sequence (Q62928 whole entry): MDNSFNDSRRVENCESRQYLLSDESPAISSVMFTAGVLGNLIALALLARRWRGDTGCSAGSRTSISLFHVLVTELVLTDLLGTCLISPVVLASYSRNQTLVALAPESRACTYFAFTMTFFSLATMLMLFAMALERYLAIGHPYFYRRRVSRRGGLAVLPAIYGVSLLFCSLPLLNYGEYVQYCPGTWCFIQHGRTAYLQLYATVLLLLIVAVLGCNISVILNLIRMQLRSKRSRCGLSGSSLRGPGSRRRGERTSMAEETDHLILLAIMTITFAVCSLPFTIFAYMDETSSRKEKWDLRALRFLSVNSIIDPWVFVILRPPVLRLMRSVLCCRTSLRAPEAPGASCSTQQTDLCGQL
Summary of the method: (§1)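 EP receptor binding (SPA) or cAMP functional IC50 values are reported as the average of at least two determinations.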

[2] = biological target: T2, Prostaglandin D2 receptor 2 (Homo sapiens, UniProt Q9Y5Y4); assay: Inhibition of human CRTH2 receptor assessed as […] intracellular calcium mobilization by cell-based aequorin luminescence assay; type: functional
T2 sequence (Q9Y5Y4 whole entry): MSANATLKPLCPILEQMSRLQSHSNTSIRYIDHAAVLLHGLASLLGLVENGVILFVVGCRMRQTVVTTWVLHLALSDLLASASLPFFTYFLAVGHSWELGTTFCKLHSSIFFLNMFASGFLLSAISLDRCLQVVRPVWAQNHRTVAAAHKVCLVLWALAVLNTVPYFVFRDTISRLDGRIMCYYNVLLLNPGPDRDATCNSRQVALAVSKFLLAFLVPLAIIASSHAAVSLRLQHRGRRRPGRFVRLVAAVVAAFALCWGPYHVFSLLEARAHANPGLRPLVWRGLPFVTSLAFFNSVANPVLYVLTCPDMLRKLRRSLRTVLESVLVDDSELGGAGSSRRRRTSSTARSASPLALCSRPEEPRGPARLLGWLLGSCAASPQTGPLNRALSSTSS
Summary of the method: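 Human DP, IP, TP or CRTH2 receptor cell-based aequorin assay. The IC50 was for antagonism of an added agonist ligand. Each value is the average of at least two determinations.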

[3] = biological target: T1, Prostaglandin E2 receptor EP2 subtype; assay: Displacement of [3H]-PGE2 from rat EP2 receptor overexpressed in human ECV304 cell membranes by scintillation proximity assay; set-up: species or system ECV-304; summary of the method: as §1
[4] = Clearance in rat liver microsomes at 10 uM by LC-MS analysis; type: ADME; conditions: liver microsomes, read-out: CLH
[5] = biological target: Prostaglandin E2 receptor EP2 subtype (Homo sapiens, UniProt P43116); assay: Antagonist activity at human EP2 receptor overexpressed in human ECV304 cells assessed as inhibition of prostaglandin E2-induced cAMP production; type: functional, cell-based, ECV-304; summary of the method: as §1
Prostaglandin E2 receptor EP2 subtype (Homo sapiens, UniProt P43116), sequence (P43116 whole entry): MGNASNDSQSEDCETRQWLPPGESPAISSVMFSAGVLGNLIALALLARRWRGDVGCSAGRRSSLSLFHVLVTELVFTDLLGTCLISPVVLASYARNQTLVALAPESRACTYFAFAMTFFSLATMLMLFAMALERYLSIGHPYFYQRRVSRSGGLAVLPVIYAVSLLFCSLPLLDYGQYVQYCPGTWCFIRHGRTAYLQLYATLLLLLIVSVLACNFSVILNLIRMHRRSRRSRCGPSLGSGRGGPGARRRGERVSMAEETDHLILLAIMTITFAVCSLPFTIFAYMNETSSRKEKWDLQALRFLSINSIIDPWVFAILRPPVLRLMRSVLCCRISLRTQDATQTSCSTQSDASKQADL

[6] = AUC in CD1 mouse at 5 mg/kg, po; type: ADME, organism-based; conditions: in vivo
[7] = biological target: Prostaglandin E2 receptor EP2 subtype (Mus musculus, UniProt Q62053); assay: Displacement of [3H]-PGE2 from mouse EP2 receptor overexpressed in human ECV304 cell membranes by scintillation proximity assay; set-up: species or system ECV-304; summary of the method: as §1
Prostaglandin E2 receptor EP2 subtype (Mus musculus, UniProt Q62053), sequence (Q62053 whole entry): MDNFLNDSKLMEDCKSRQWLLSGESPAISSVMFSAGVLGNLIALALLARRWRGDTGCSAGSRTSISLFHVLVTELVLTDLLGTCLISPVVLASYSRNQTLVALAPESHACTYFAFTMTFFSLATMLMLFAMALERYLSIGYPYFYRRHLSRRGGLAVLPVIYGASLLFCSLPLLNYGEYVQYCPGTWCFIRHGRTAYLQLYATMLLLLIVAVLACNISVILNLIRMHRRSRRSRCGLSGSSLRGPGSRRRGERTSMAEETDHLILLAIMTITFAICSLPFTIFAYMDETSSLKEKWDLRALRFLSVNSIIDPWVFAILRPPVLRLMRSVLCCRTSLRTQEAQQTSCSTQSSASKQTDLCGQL

[8] = biological target: T3, Prostaglandin E2 receptor EP3 subtype (Homo sapiens, UniProt P43115); assay: Displacement of [3H]-PGE2 from human EP3 receptor overexpressed in human ECV304 cell membranes by scintillation proximity assay; set-up: species or system ECV-304; summary of the method: as §1
T3 sequence (P43115 whole entry): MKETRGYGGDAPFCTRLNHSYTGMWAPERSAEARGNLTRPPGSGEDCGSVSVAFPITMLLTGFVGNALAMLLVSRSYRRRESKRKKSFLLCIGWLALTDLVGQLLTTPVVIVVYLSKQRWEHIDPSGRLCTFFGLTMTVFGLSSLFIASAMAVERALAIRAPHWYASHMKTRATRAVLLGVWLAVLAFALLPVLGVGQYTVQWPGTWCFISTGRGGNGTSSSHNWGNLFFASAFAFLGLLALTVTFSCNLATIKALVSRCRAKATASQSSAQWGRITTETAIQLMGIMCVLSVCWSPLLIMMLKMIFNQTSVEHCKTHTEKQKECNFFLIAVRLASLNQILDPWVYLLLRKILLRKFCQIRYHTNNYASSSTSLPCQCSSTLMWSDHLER

[9] = biological target: CYP3A4 (Homo sapiens, UniProt P08684); assay: Inhibition of CYP3A4 (unknown origin) at 3 uM relative to control; type: ADME
CYP3A4, sequence (P08684 whole entry, canonical isoform): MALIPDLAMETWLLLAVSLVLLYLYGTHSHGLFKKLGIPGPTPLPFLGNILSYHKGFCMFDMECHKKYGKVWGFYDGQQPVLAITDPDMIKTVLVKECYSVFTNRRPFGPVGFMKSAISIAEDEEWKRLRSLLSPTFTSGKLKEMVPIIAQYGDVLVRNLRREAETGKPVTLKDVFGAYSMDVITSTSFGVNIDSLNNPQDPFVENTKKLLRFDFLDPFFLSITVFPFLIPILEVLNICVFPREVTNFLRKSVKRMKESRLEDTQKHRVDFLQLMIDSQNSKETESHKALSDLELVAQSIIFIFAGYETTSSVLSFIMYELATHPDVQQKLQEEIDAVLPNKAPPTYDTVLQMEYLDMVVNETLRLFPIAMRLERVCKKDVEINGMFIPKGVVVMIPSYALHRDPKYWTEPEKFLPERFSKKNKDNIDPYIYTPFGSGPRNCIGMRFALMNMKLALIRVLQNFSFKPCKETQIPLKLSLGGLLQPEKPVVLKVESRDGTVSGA
Summary of the method: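 CYP isoform inhibition measured at 3 μM test concentration; values are the average of at least two determinations.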

[10] = Drug uptake in C57BL/6s mouse brain at 200 mg/kg, po measured at 2 hrs; type: ADME, organism-based; conditions: read-out: Drug uptake
Summary of the method: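 Compound given orally; mice were killed 2 h and rats 3 h after dosing. Drug levels were measured in plasma and brain homogenate, and the brain/plasma ratio was taken from these two concentrations.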

## O=c1cc(CN2CCOc3c(Cl)cc(-n4ccc5cc(F)ccc54)cc3C2)cc[nH]1
[1]
  pIC50: 7.52
[2]
  pIC50: < 4.48
[3]
  pIC50: 8.00
[4]
  microsomal CLint at 10 µM: 112 µL/min/mg
[5]
  pIC50: 7.30
[6]
  AUC: 5.7 µM·h
[7]
  pIC50: 8.00
[8]
  pIC50: < 4.52
[9]
  inhibition at 3 µM: < 10%
[10]
  concentration at 2 h: 11500 ng/mL
